Compound activity as filed in PubChem BioAssay.
Most compounds without a hit are left out; they make up all but 4.1% or so of the library.
KCC2 mod: KCC2 cotransporter modulators, thallium flux, primary screen, cell-based, HEK293 KCC2, FluoZin-2 fluorescence, MLSMR; KCC2 cells, thallium flux FluoZin-2 fluorescence; B-score of Tl+ flux slope (higher = more flux/activation; lower = inhibition) at 10 µM; hit rate 2.2% among 190,000;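 active = thallium flux slope and its plate-corrected score both differing from the plate sample mean at a set confidence after two filtering rounds, in either direction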;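 note: slope of fluorescence scaled to starting intensity during 10 to 20 s after thallium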
ROMK mod: ROMK potassium channel modulators, primary screen, cell-based, thallium flux, MLSMR library; ATP-sensitive inward rectifier potassium channel 1 (Homo sapiens), P48048; Tet-inducible ROMK, thallium flux fluorescence; actives lie on both sides; B-score at 10 µM; hit rate 2% among 130,000;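 active = signal ratio slope over the read window, or its plate-corrected B-score, at least 3 SD from the plate mean, either direction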;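 note: B-score of the F/F0 ratio slope over 7 to 12 s after thallium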
Target sequence (P48048 whole entry, looked up): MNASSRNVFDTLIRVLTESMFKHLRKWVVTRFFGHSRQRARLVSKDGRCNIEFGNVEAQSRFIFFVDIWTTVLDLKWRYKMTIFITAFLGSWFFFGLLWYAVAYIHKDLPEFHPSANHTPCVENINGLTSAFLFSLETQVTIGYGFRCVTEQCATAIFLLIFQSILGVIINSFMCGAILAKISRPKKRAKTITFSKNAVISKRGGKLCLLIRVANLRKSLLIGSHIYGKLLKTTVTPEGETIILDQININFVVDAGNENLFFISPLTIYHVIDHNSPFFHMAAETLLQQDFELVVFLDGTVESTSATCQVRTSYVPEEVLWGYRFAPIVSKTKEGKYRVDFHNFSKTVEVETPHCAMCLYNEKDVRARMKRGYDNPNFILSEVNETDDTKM
Autophagy HCS: autophagy modulators in MEF cells, primary screen, imaging, high-content, MEF GFP-LC3 | hit rate 0.98% among 190,000 | calls only at 10 µM (by protocol) | AID 463193, 2010 | MEF GFP-LC3 puncta imaging; test concentration mostly 10 µM;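 active = percentage of spot-positive cells more than 3 SD above its plate mean, without a fluorescence outlier flag or 80% toxicity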;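 note: spot-positive cell cutoff set from DMSO-treated cells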
Redox H2O2 prof: compounds producing H2O2 with reducing agent – biochemical, NIH compound library profiling, artefact control for MLSCN library redox annotation, primary screen; AID 878, 2007; hit rate 0.03% among 200,000; activation, % at 10 µM; DTT-dependent redox cycling H2O2, phenol red/HRP absorbance; 100% = 100 µM peroxide control, 0% = buffer;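 active = activation of at least 50% relative to the plate's high and low controls in the primary single-dose screen; inactive = activation below 50%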;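 note: compound incubated with DTT at 0.8 mM final as the reducing agent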
Dynein cargo inh: inhibitors of GR-EGFP nuclear translocation, primary screen, dynein cargo transport inhibitor project, imaging, high-content, 3617.4 mouse cells; hit rate 0.47% among 220,000; AID 1381, 2008; test concentration mostly 20 µM; stimulated with dexamethasone, 1 µM; hits give low values; z-score, hits read low;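 active = plate z-score of nuclear minus cytoplasmic receptor signal below a set negative limit, without overly bright fluorescence or cell loss, cut at about -3.5 in these data, passing the limit was not always enough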;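 note: z-score of nuclear minus cytoplasmic ring GR-EGFP intensity difference per well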
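medium = tetracycline-free induction medium containing charcoal-stripped FBS | probe or stimulus = dexamethasone, 1.0 µM final | timing = 48 h induction, then 1 h compound, then 30 min agonist, 37 °C | detection = automated 10x imaging of fixed Hoechst-stained cells | read-out basis = nuclear versus cytoplasmic GR-EGFP signal, averaged per well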
An asterisk follows results filed as active; i = inactive; · = not tested or not shown; + = active, no number.

SMILES	KCC2 mod	ROMK mod	Autophagy HCS	Redox H2O2 prof	Dynein cargo inh
CC1Nc2nc(N(C)C)[nH]c(=O)c2NC1C (stereo unspecified)	0.22	-0.579	i	-0.2	0.0962
CN(CC1CCOCC1)C(=O)CC1C(=O)NCCN1Cc1cccc(Oc2ccccc2)c1 (stereo unspecified)	-0.706	-1.33	i	13.1	-1.16
S=c1[nH]nc(-c2ccco2)n1/N=C/c1ccc(Cl)cc1Cl	15.5*	·	i	2.2	0.96
COc1cccc(-c2nn(-c3ccccc3)cc2CN(C)Cc2c(C)nc3ccccn23)c1	·	-0.00796	i	-0.2	1.29
O=C(NNC(=S)Nc1ccc(F)cc1)C1[C@H]2CCCC[C@@H]12 (stereo partly specified)	1.58	·	·	·	-0.165
Nc1nc(=S)n(-c2ccccc2)[nH]1	0.488	·	i	-0.8	-0.746
O=C(Sc1cccc2cccnc12)c1ccc(F)cc1	64*	8.73*	i	-0.6	-1.1
CCS(=O)(=O)N1Cc2ccccc2CC1C(=O)Nc1ncc(C)s1 (stereo unspecified)	0.828	-0.588	+	-2.7	0.793
O=C(NC(=S)Nc1ccccc1N1CCCC1)c1ccc([N+](=O)[O-])cc1	41.6*	0.128	i	0.0	-0.495
CSc1nc2c(C)c(C)c(C)c(C)c2[nH]1	·	·	·	·	1.59
O=C(Nc1cc(S(=O)(=O)N2CCOCC2)ccc1N1CCOCC1)C1CCCO1 (stereo unspecified)	0.627	-0.306	i	-0.6	-0.0195
N#C/C(=C(/O)Cc1ccccc1)P(=O)(c1ccccc1)c1ccccc1	-0.903	·	·	·	0.245
Cc1ccc(S(=O)(=O)NN2C(=O)/C(=C/c3cccn3C)SC2=S)cc1	-0.881	-0.84	i	0.1	0.57
Cc1ccc(C)c(N(CC(=O)N/N=C/c2ccc(-c3ccc([N+](=O)[O-])cc3)o2)S(=O)(=O)c2ccccc2)c1	·	-0.429	+	-0.1	0.563
Cn1c2ccccc2n2c(=O)c(Cl)c(-c3ccccc3)c(C#N)c12	-1.13	0.391	+	0.2	1.2
COc1ccc(/C=C/C(=O)c2ccc(Cl)s2)cc1O	0.0752	·	i	0.2	-3.79*
O=C(c1ccc2c(c1)N(Cc1cccc(Cl)c1)C(=O)c1ccccc1S2(=O)=O)N1CCN(c2ccccn2)CC1	·	-1.3	i	0.1	0.512
O=C(CO/N=C/c1ccccc1OC(F)F)N1CCc2ccccc21	-0.767	·	i	2.3	0.801
COc1cc(OC)cc(-c2nnc(Nc3nc4c(F)cccc4s3)o2)c1	9.14*	2.02	i	2.5	0.415
O=C1NC(=Nc2ccc(Cl)cc2)/C(=C/c2ccco2)S1	0.052	·	i	0.1	-0.154
CC(C)N(Cc1nc(-c2ccccc2)no1)C(=O)C(C)(C)C	-0.598	-0.684	+	0.4	-0.97
COCc1[nH]nc2c1C(c1sccc1C)C(C#N)=C(N)O2 (stereo unspecified)	·	-3.49*	i	0.1	3.41
COc1cc(CNCCO)cc(Cl)c1OCc1ccc(Cl)cc1Cl	0.917	-0.55	+	-1.6	7.24
CCOC(=O)C1(Cc2cccc(OC)c2)CCN(Cc2cccnc2)CC1	0.00968	·	i	-0.9	0.263
COC(=O)c1ccc(NC(=O)Nc2ccc(OC)cc2)cc1	0.624	-0.401	i	-0.2	1.14
SMILES	KCC2 mod	ROMK mod	Autophagy HCS	Redox H2O2 prof	Dynein cargo inh
COc1cc(OC)nc(NC(=S)NC(=O)c2ccccc2)n1	2.04	0.0726	i	0.2	1.01
COc1ccccc1CCC(=O)Nc1ccc(C)cc1Cl	-0.673	-0.311	i	-0.5	1.19
COc1ccc(CCNC(=O)Cn2nc([N+](=O)[O-])c(Br)c2C)cc1OC	0.562	-0.549	i	-0.8	-0.122
COc1ccc(N(CC(=O)Nc2ccc3c(c2)OCO3)S(=O)(=O)c2ccc(F)cc2)cc1	-0.163	·	+	0.2	-2.61
CC1(C)SC[C@H](C(=O)Nc2cccc(Cl)c2)N1C=O	0.597	·	·	·	-0.0806
CC1CCCN(C(=O)CSc2nc3ncccc3[nH]2)C1 (stereo unspecified)	0.489	-0.0385	+	0.3	0.0544
Cc1cccc(OC(=O)n2c(=S)oc3cc(Cl)ccc32)c1	4.75*	·	i	2.6	1.09
OCCC1CN(Cc2cccn2-c2cccnc2)CCN1C1CCCCC1 (stereo unspecified)	·	·	i	-0.7	-0.893
Cc1c(NC(=O)c2noc3c2CCc2ccccc2-3)c(=O)n(-c2ccccc2)n1C	-3.35*	·	·	-0.5	0.561
COc1c([N+](=O)[O-])c(=O)n(-c2ccccc2)c2ccccc12	-1.67	0.145	i	-0.1	3.51
COc1ccc(NC(=S)NC(NC(=O)c2cccc(Cl)c2)C(Cl)(Cl)Cl)c([N+](=O)[O-])c1 (stereo unspecified)	0.691	·	+	0.3	-0.193
COC(=O)c1ccc(=O)n(-c2ccc(OC)cc2)c1	8.16*	-0.233	i	0.9	-0.349
COc1ccc2nc(N3C(=O)/C(=C/c4ccc(Cl)cc4)NC3=S)sc2c1	53.5*	·	+	0.2	-2.81
Fc1ccc(C2=CC(c3ccc(Br)o3)n3ncnc3N2)cc1 (stereo unspecified)	-1.62	-3.45*	i	-0.7	-0.826
S=C(Nc1ccc(Cl)cc1)c1nc2ccccc2[nH]1	29.6*	0.0503	i	-0.5	0.738
CN(Cc1ccccc1)C(=O)c1ccccc1-c1ccccc1	-0.213	0.753	i	-2.0	1.04
COc1cccc(-c2nn(-c3ccccc3)cc2CNC(C)Cn2cncn2)c1 (stereo unspecified)	-1.65	-1.28	i	-1.4	-0.163
Cn1c(SCc2ccccc2)nnc1-c1ccc2nonc2c1	-0.0501	·	·	·	0.193
O=C(Nc1ccc(Br)cn1)c1cccc2c1-c1ccccc1C2=O	-0.236	0.84	i	0.1	1.43
COc1cc(-c2cc(C(=O)Nc3ccc(N4CCOCC4)cc3)c3ccccc3n2)cc(OC)c1OC	·	·	·	·	0.012
CNc1cc(N2CCCC2)ccc1[N+](=O)[O-]	-0.216	-0.864	i	1.4	0.226
CCc1ccc2nc(SCC(=O)N3CC(=O)Nc4ccccc43)c(C#N)cc2c1	0.6	0.54	+	0.3	-0.469
c1cncc(-c2nc(NCCCN3CCOCC3)c3c4c(sc3n2)CCC4)c1	0.394	-1.32	+	-0.4	0.106
c1ccc(CCNc2nc3ccccc3n3nnnc23)cc1	0.00449	-0.101	+	-1.2	-1.05
